PubChem BioAssay
Records with an inconclusive call do not appear.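 Rule for the calls, unless noted: active = viability at or below 27.92% in each of two runs, the all-compound median minus 4 SD; inconclusive = no clear call, values can overlap the other calls; inactive = the rest.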

Columns and labels:
[1] = S. cerevisiae growth inhibition in permissive medium (OD615), pilot counter-assay for S. cerevisiae lifespan shortening project, permissive growth control (AID 705;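 active = growth inhibition above 25% in both replicates, a cutoff set 3 SD above the mean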); conditions: OD615, 24 h, at 10 µM, hits give high values
Summary of the method: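 System – S. cerevisiae with engineered DeaD lifespan system · Buffer or medium – SC raffinose/galactose permissive medium · Schedule – cells pre-grown 4 h, then 24 h compound exposure, 30 °C humidified · Technique – culture turbidity as optical density at 615 nm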

[2] = S. cerevisiae growth inhibition in restrictive medium, OD615, pilot screen, restrictive growth control, yeast lifespan reduction project (AID 706;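 active = growth inhibition above a set limit, 3 SD over mean compound inhibition, in both replicates, cut at about 43% in these data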;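 note: modified DeaD lifespan yeast strain shifted to restrictive glucose medium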); conditions: OD615, 48 h, at 10 µM, hits give high values
Summary of the method: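 Material: engineered S. cerevisiae DeaD strain / Medium: glucose-based CSMM-D restrictive medium / Compound: single dose of 10 µM compound final, 0.25% DMSO / Timing: 4 h pre-incubation, 48 h exposure at 30 °C / Technique: OD615 absorbance reading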

[3] = doxorubicin toxicity protection in MRP-1 cells – H69AR cells, CellTiter-Glo, duplicate, MRP-1 activator project, pilot screen (AID 807;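 active = viability increase at or above a cutoff of the median across tested compounds plus 3 SD, cut at about 8.5% in these data, passing the limit was not always enough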;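 note: compound pretreatment 18-22 h then 72 h combined with doxorubicin; 0% = doxorubicin alone and 100% = vehicle without doxorubicin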); conditions: H69AR viability with doxorubicin, CellTiter-Glo luminescence; at 10 µM; hits give high values
[4] = viability of HCT116 without oncogenic beta-catenin – human colon tumor cells, pilot screen (AID 823;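 active = cell viability at or below a set limit in both duplicate runs, the limit being the all-compound median minus 4 SD, cut at about 23% in these data, passing the limit was not always enough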;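 note: 0% = wells killed by 20 µM Hyamine and 100% = untreated DMSO cell wells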); conditions: HCT116 beta-catenin knockout viability, CellTiter-Glo, 60 h; at 10 µM; hits give low values
[5] = viability of PTEN-null HCT116 cells – cell-based, HCT116 clonal line, CellTiter-Glo, pilot screen (AID 824); conditions: HCT116 PTEN-deleted viability, 60 h, at 10 µM, hits give low values;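 note: 0% = 20 µM Hyamine control and 100% = vehicle cell control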
[6] = RAM pathway blockade in budding yeast – dse1pr::URA3 reporter, 5-FOA selection, pilot screen (AID 869;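 active = inhibition over a set limit, the all-compound mean plus 3 SD, in both replicate runs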;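 note: 0% = DMSO wells with no growth and 100% = 10 µM 1-NA-PP1 with full growth; RAM network block rescues cells from 5-FOA so hits raise OD615 growth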); conditions: S. cerevisiae dse1pr::URA3 5-FOA growth, OD615, 2 d; at 10 µM; hits give high values; strain carries analog-sensitive mutant Cbk1 kinase
[7] = RAM signaling pathway blockade in yeast – S. cerevisiae, Pdr1DBD-CYC8 efflux-inhibited sensitized strain, primary screen (AID 1298;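 active = RAM network inhibition above 8.4% in each of two replicates, 3 SD over the compound average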;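 note: 0% = DMSO untreated cells without growth and 100% = 10 µM 1-NA-PP1 full growth; higher means more yeast growth rescued from 5-FOA killing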); conditions: S. cerevisiae cbk1-as DSE1-URA3 strain, 5-FOA growth OD615, 2 d; at 50 µM; hits give high values

COc1ccc(C)cc1NC(=O)CSc1nnc(-c2ccc(C)cc2)o1
inactive: growth inhibition [1] -8.71% | growth inhibition [2] 30.3% | viability increase [3] 1.15% | viability [4] 91.9% | viability [5] 86.8% | inhibition [6] 2.09% | RAM network inhibition [7] 5.49%

O=C(c1cc2ccccn2n1)N1CCCC1
inactive: growth inhibition [1] -5.76% | growth inhibition [2] -2.7% | viability increase [3] -1.17% | viability [4] 103% | viability [5] 100% | inhibition [6] 1.79% | RAM network inhibition [7] 6.63%

CCN1C(=O)c2ccccc2S(=O)c2ccc(C(=O)N3CCCC3)cc21 (stereo unspecified)
inactive: growth inhibition [1] -3.58% | growth inhibition [2] 3.54% | viability increase [3] -1.58% | viability [4] 93.3% | viability [5] 88.9% | inhibition [6] 1.16% | RAM network inhibition [7] -1.72%

COc1cccc(OC)c1C(=O)Nc1ccc2c(c1)OCCO2
inactive: growth inhibition [1] -8.21% | growth inhibition [2] 0.395% | viability increase [3] -0.21% | viability [4] 99.8% | viability [5] 95.9% | inhibition [6] 1.23% | RAM network inhibition [7] 0.51%

CCN(CC)c1cc(C)c2cc(NC(=O)CNC(C)=O)ccc2n1
inactive: growth inhibition [1] -10.4% | growth inhibition [2] -8.29% | viability increase [3] -2.37% | viability [4] 90% | viability [5] 91.1% | inhibition [6] 1.11% | RAM network inhibition [7] 2.59%

Cc1ccc(C2CC(c3ccco3)n3nc(N)nc3N2)cc1 (stereo unspecified)
inactive: growth inhibition [1] 4.36% | growth inhibition [2] 11.9% | viability increase [3] -1.44% | viability [4] 96.5% | viability [5] 99.8% | inhibition [6] -1.15% | RAM network inhibition [7] 3.41%

CC1CCCCN1c1nnc(NC(=O)Cn2c(=O)oc3ccccc32)s1 (stereo unspecified)
inactive: growth inhibition [1] -4.21% | growth inhibition [2] -14.8% | viability increase [3] -1.54% | viability [4] 110% | viability [5] 97.8% | inhibition [6] -0.575% | RAM network inhibition [7] 4.48%

O=C(CSc1nnc(-c2cccnc2)n1Cc1ccco1)c1ccc(Br)cc1
inactive: growth inhibition [1] 1.25% | growth inhibition [2] 32.4% | viability increase [3] -1.99% | viability [4] 79.9% | viability [5] 86.8% | inhibition [6] 0.005% | RAM network inhibition [7] 10%

Cc1ccc(N2Cc3ccccc3OC(C)C2=O)cc1 (stereo unspecified)
inactive: growth inhibition [1] -1.43% | growth inhibition [2] 0.105% | viability increase [3] -3.99% | viability [4] 90.3% | viability [5] 91.3% | inhibition [6] 0.735% | RAM network inhibition [7] 1.16%

O=C(Nc1ccc(SC(F)F)cc1)C1=COCCO1
inactive: growth inhibition [1] -0.035% | growth inhibition [2] 10.5% | viability increase [3] 2.59% | viability [4] 93.8% | viability [5] 90.1% | inhibition [6] 1.4% | RAM network inhibition [7] 5.17%

CN1C(=O)CS(=O)c2ccc(C(=O)NC3CC3)cc21 (stereo unspecified)
inactive: growth inhibition [1] 1.7% | growth inhibition [2] -0.875% | viability increase [3] -2.2% | viability [4] 99.4% | viability [5] 95.4% | inhibition [6] 2.25% | RAM network inhibition [7] -1.59%

CCOCCn1c(CN(Cc2ccccc2)Cc2ccccc2)nc2c1c(=O)n(C)c(=O)n2C
inactive: growth inhibition [1] 0.79% | growth inhibition [2] 12.6% | viability increase [3] -2.62% | viability [4] 64.7% | viability [5] 57.6% | inhibition [6] 1.48% | RAM network inhibition [7] 5.44%

CCOc1ccc(N(CC(=O)O)S(=O)(=O)c2ccc(OC)c(OC)c2)cc1
inactive: growth inhibition [1] -8.3% | growth inhibition [2] -13.4% | viability increase [3] -0.45% | viability [4] 95.5% | viability [5] 95.3% | inhibition [6] 1.32% | RAM network inhibition [7] 1.05%

Cn1nnnc1SCC(=O)c1ccco1
inactive: growth inhibition [1] -7.91% | growth inhibition [2] -1% | viability increase [3] -3.23% | viability [4] 103% | viability [5] 105% | inhibition [6] 1.83% | RAM network inhibition [7] -0.17%

O=C(c1ccccc1S(=O)(=O)NCc1ccccc1)N1CCCC1
inactive: growth inhibition [1] -12% | growth inhibition [2] -20.3% | viability increase [3] -0.09% | viability [4] 110% | viability [5] 98% | inhibition [6] 1.66% | RAM network inhibition [7] 3.93%

CCOc1ccccc1-c1nc(C(N)=O)c2[nH]c(=O)n(-c3ccc(F)cc3)c2n1
inactive: growth inhibition [1] -8.26% | growth inhibition [2] -0.005% | viability increase [3] -4.08% | viability [4] 90.2% | viability [5] 83.9% | inhibition [6] 0.93% | RAM network inhibition [7] -0.71%

O=C(CSc1nc2ccccc2o1)NCc1ccco1
inactive: growth inhibition [1] -11.6% | growth inhibition [2] -16% | viability increase [3] -3.53% | viability [4] 102% | viability [5] 98% | inhibition [6] 0.97% | RAM network inhibition [7] 5.5%

Cc1cc(-c2c(C)n([O-])c(C)c(C)[n+]2=O)ccc1F
inactive: growth inhibition [1] -10.8% | growth inhibition [2] -3.75% | viability increase [3] 0.1% | viability [4] 102% | viability [5] 98.2% | inhibition [6] 1.03% | RAM network inhibition [7] 0.32%

CC(=O)NC(NC(C)=O)c1ccc(N(C)C)cc1
inactive: growth inhibition [1] 2.72% | growth inhibition [2] 16.3% | viability increase [3] -0.12% | viability [4] 100% | viability [5] 100% | inhibition [6] -0.22% | RAM network inhibition [7] -0.26%

CCCCNC(=O)Nc1cc(C(=O)OC)ccc1C
inactive: growth inhibition [1] -6.38% | growth inhibition [2] -14.2% | viability increase [3] 0.11% | viability [4] 85.2% | viability [5] 91.4% | inhibition [6] 1.55% | RAM network inhibition [7] 7.5%

CCOC(=O)c1cn(-c2ccccc2)nc1-c1cccnc1
inactive: growth inhibition [1] -13.6% | growth inhibition [2] -8.75% | viability increase [3] -3.34% | viability [4] 106% | viability [5] 93.5% | inhibition [6] 1.63% | RAM network inhibition [7] 7.28%

COc1nc(NC(C)(C)C)nc(Oc2ccc(=O)n(C)n2)n1
inactive: growth inhibition [1] -0.24% | growth inhibition [2] -10.7% | viability increase [3] 0.23% | viability [4] 102% | viability [5] 96.5% | inhibition [6] 0.495% | RAM network inhibition [7] 5.11%

CCOCCCNC(=O)Cn1cc2c(n1)CCCC2
inactive: growth inhibition [1] 3.43% | growth inhibition [2] 1.36% | viability increase [3] -0.46% | viability [4] 105% | viability [5] 98.8% | inhibition [6] 1.91% | RAM network inhibition [7] 1.03%

COc1ccc(C(=O)Nc2cc(=O)n(C)c(=O)n2C)cc1OC
inactive: growth inhibition [1] -0.79% | growth inhibition [2] 6.3% | viability increase [3] -1.84% | viability [4] 104% | viability [5] 94.2% | inhibition [6] 1.09% | RAM network inhibition [7] -1.14%

CCCCC(=O)Nc1nc2ccc3nc(C)sc3c2s1
inactive: growth inhibition [1] -25.8% | growth inhibition [2] -2.65% | viability increase [3] -0.78% | viability [4] 81.3% | viability [5] 87.2% | inhibition [6] 2.27% | RAM network inhibition [7] 0.32%

CCn1c2ccccc2c2cc(NC(=O)c3ccco3)ccc21
inactive: growth inhibition [1] -4.29% | growth inhibition [2] -0.22% | viability increase [3] -3.74% | viability [4] 96.1% | viability [5] 93% | inhibition [6] 0.345% | RAM network inhibition [7] 0.96%

Cn1c(=O)[nH]c(=O)c2c1nc(CN1CCOCC1)n2Cc1ccc(F)cc1
inactive: growth inhibition [1] -6.42% | growth inhibition [2] -18.4% | viability increase [3] -3.24% | viability [4] 98.5% | viability [5] 93.4% | inhibition [6] 2.65% | RAM network inhibition [7] 2.15%

O=C(COc1ccc2c3c(c(=O)oc2c1)CCC3)c1ccc2c(c1)OCO2
inactive: growth inhibition [1] -8.44% | growth inhibition [2] -1.49% | viability increase [3] 2.35% | viability [4] 63.2% | viability [5] 65.1% | inhibition [6] 2.27% | RAM network inhibition [7] 7.83%

O=S(=O)(Nc1nnc(-c2ccccc2)s1)c1ccc(Cl)cc1
inactive: growth inhibition [1] 4.67% | growth inhibition [2] 14.4% | viability increase [3] -0.34% | viability [4] 104% | viability [5] 105% | inhibition [6] 3.29% | RAM network inhibition [7] 1.95%

CC(C)n1c(SCCCc2ccccc2)nc2c1c(=O)[nH]c(=O)n2C
inactive: growth inhibition [1] -6.04% | growth inhibition [2] 4.52% | viability increase [3] -0.9% | viability [4] 92.2% | viability [5] 87.5% | inhibition [6] 1.95% | RAM network inhibition [7] 8.85%

COc1ccc(N2CSC3=C(C#N)C(c4cc(OC)c(OC)cc4OC)CC(=O)N3C2)c(OC)c1 (stereo unspecified)
inactive: growth inhibition [1] -2.5% | growth inhibition [2] 31.1% | viability increase [3] -5.15% | viability [4] 71.6% | viability [5] 76.7% | inhibition [6] 1.16% | RAM network inhibition [7] 2.63%

CCc1c(C)nc(SCC(=O)Nc2ccc(Br)cc2)[nH]c1=O
inactive: growth inhibition [1] -11.9% | growth inhibition [2] 0.39% | viability increase [3] 1.64% | viability [4] 98.3% | viability [5] 103% | inhibition [6] 1.89% | RAM network inhibition [7] 3.9%

CC1CCCN(C(c2ccccc2)c2sc3ncnn3c2O)C1 (stereo unspecified)
inactive: growth inhibition [1] -7.14% | growth inhibition [2] -1.14% | viability increase [3] 3.23% | viability [4] 96.6% | viability [5] 84.8% | inhibition [6] 2.16% | RAM network inhibition [7] 4.56%
